Laboratory results reported in ChEMBL document CHEMBL5500387, “Design, synthesis of combretastatin A-4 piperazine derivatives as potential antitumor agents by inhibiting tubulin polymerization and inducing autophagy in HCT116 cells” (Eur J Med Chem, 2024).
Active and inactive are the calls of the source. The rule behind the calls is not given here.

Legend:
HCT-116 [1] = assay: Induction of cell cycle arrest in human HCT-116 cells assessed as accumulation of cells at G0/G1 phase at 0.3 uM measured after 24 hrs by PI/RNase staining based flow cytometry analysis (reference value: 32.88%); type: functional
HCT-116 [2] = assay: Induction of cell cycle arrest in human HCT-116 cells assessed as accumulation of cells at G2/M phase at 0.2 uM measured after 24 hrs by PI/RNase staining based flow cytometry analysis (reference value: 28.83%); type: functional
HCT-116 [3] = assay: Induction of autophagy in human HCT-116 cells transfected with mRFP-GFP-LC3 adenovirus assessed as increase in LC3 labeling by measuring increase in number of yellow dots measured after 24 hrs by immunofluorescence staining based confocal microscopic analysis; type: functional, cell-based; conditions: dose 0.1-0.3 µM
Method in brief: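 HCT116 cells on glass slides were infected with mRFP-GFP-LC3 adenovirus at 50% confluence and incubated 24 h. They were then treated 24 h with 0.1–0.3 μM or 0.1% DMSO. Fixed in 4% paraformaldehyde, mounted with DAPI, and yellow LC3 puncta imaged by confocal microscopy.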

SK-MES-1 = assay: Cytotoxicity against human SK-MES-1 cells assessed as inhibition of cell proliferation measured after 72 hrs by CCK-8 assay; type: functional, cell-based; conditions: SK-MES-1, 72 h
Method in brief: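 Cells seeded at 2×10^3 per well and grown overnight in 10% FBS medium: HCT116 in McCoy's 5A, A549 and AGS in F-12K, SK-MES-1 in DMEM. Compounds added at varied concentrations with 0.1% DMSO control, 72 h at 37 °C. 10% CCK-8 for 2 h, then A450 read. Survival = (As−Ab)/(Ac−Ab)×100%. IC50 from curve fitting.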

HCT-116 [4] = assay: Induction of autophagy in human HCT-116 cells assessed as downregulation of p62 protein level measured after 24 hrs by Western blot analysis; type: functional, cell-based; conditions: dose 0.1-0.3 µM
Method in brief: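 HCT116 cells exposed for 24 h to 0.1, 0.2 or 0.3 μM. Lysed on ice and protein measured by BCA. […] Milk-blocked, probed with anti-LC3A/B or anti-phospho-SQSTM1/p62 (1:1000) plus β-actin, then HRP anti-rabbit and chemiluminescence. Bands normalised to control set to 1. Three independent experiments.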

A549 [5] = assay: Induction of apoptosis in human A549 cells assessed as late apoptotic cells at 0.3 uM measured after 24 hrs by Annexin V-APC/PI staining based flow cytometry analysis (reference value: 0.86%); type: functional
HCT-116 [6] = assay: Induction of cell cycle arrest in human HCT-116 cells assessed as accumulation of cells at S phase at 0.1 uM measured after 24 hrs by PI/RNase staining based flow cytometry analysis (reference value: 38.29%); type: functional
A549 [7] = assay: Induction of cell cycle arrest in human A549 cells assessed as accumulation of cells at G2/M phase at 0.3 uM measured after 24 hrs by PI/RNase staining based analysis (reference value: 10.22%); type: functional
A549 [8] = assay: Induction of apoptosis in human A549 cells assessed as dead cells at 0.3 uM measured after 24 hrs by Annexin V-APC/PI staining based flow cytometry analysis (reference value: 0.50%); type: functional
A549 [9] = assay: Induction of apoptosis in human A549 cells assessed as early apoptotic cells at 0.3 uM measured after 24 hrs by Annexin V-APC/PI staining based flow cytometry analysis (reference value: 1.73%); type: functional
HCT-116 [10] = assay: Induction of cell cycle arrest in human HCT-116 cells assessed as accumulation of cells at S phase at 0.2 uM measured after 24 hrs by PI/RNase staining based flow cytometry analysis (reference value: 38.29%); type: functional
HCT-116 [11] = assay: Antitumor activity against human HCT-116 cells xenografted in female BALB/c nude mouse assessed as tumor growth inhibition at 20 mg/kg, ip administered every 2 days for 20 days by vernier caliper relative to control; type: functional; conditions: HCT-116, 480 h, time 20 day, read-out: TGI
Method in brief: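 HCT116 cells (5×10^7/0.2 mL/mouse) injected subcutaneously beside the right forelimb of 5-week-old female BALB/c nude mice. At 100 mm³ tumour volume, mice randomised by weight and tumour size into four groups of ten. Saline vehicle control ip. Dosing for 20 days, then euthanasia and tumour weighing. Caliper diameters used; volume = W²×L/2.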

[12] = Toxicity in female BALB/c nude mouse xenografted with human HCT-116 cells assessed as reduction in body weight at 20 to 40 mg/kg, ip administered every 2 days for 20 days; type: organism-based; conditions: in vivo, 480 h, dose 20-40 mg/kg, time 20 day
Method in brief: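 Female BALB/c nude mice, 5 weeks old, bearing subcutaneous HCT116 xenografts (started at 100 mm³), randomised into groups of ten. Saline-injected ip controls. Body weight monitored throughout the 20-day intraperitoneal treatment.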

A549 [13] = assay: Induction of apoptosis in human A549 cells assessed as live cells at 0.2 uM measured after 24 hrs by Annexin V-APC/PI staining based flow cytometry analysis (reference value: 96.91%); type: functional
HCT-116 [14] = assay: Induction of cell cycle arrest at G2/M phase in human HCT-116 cells assessed as reduction in Cdc-2 protein expression measured after 48 hrs by Western blot analysis; type: functional, cell-based; conditions: dose 0.1-0.3 µM
Method in brief: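 HCT116 cells given 0.1, 0.2 or 0.3 μM for 48 h, with 0.1% DMSO control. Lysates run on SDS-PAGE and blotted to PVDF. Probed with anti-Cdc2 and anti-Cyclin B1 (1:1000), β-actin as loading control, HRP secondary, and chemiluminescence. Band quantities expressed relative to control set to 1. Three independent experiments.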

Tubulin (Homo sapiens) = Tubulin (Homo sapiens) (UniProt P68371+Q9H4B7+P0DPH7+P68366+Q13509+Q71U36+P04350+Q3ZCM7+P07437+P68363+Q9BQE3+Q6PEY2+Q13885+Q9BVA1+Q9BUF5); assay: Disruption of microtubule network in human HCT-116 cells at 0.1 to 0.3 uM measured after 48 hrs by immunofluorescent staining based analysis; type: cell-based; conditions: dose 0.1-0.3 µM
Method in brief: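 HCT116 cells (1×10^5/well suspension) settled on glass slides overnight at 37 °C, 5% CO2. Treated 48 h with 0.1, 0.2 or 0.3 μM, or 0.1% DMSO. Fixed in 4% paraformaldehyde, permeabilised with 0.5% Triton X-100, blocked. Anti-α-tubulin (1:4000) at 4 °C overnight, then Alexa488 anti-mouse IgG 1 h. DAPI mount, confocal imaging.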

HCT-116 [15] = assay: Induction of cell cycle arrest in human HCT-116 cells assessed as accumulation of cells at G2/M phase at 0.3 uM measured after 24 hrs by PI/RNase staining based flow cytometry analysis (reference value: 28.83%); type: functional
A549 [16] = assay: Induction of apoptosis in human A549 cells assessed as live cells at 0.3 uM measured after 24 hrs by Annexin V-APC/PI staining based flow cytometry analysis (reference value: 96.91%); type: functional
HCT-116 [17] = assay: Inhibition of cell invasion in human HCT-116 cells measured after 48 hrs by crystal violet staining based fluorescent inverted microscopic analysis; type: functional; conditions: dose 0.1-0.3 µM
Method in brief: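 Transwell inserts were coated with Matrigel (1:3 in serum-free medium). HCT116 cells (1×10^4) in serum-free medium went in the upper chamber, with complete medium as stimulus. Treated with 0.1, 0.2 or 0.3 μM or 0.1% DMSO for 48 h at 37 °C. Fixed in 4% paraformaldehyde, stained with 0.1% crystal violet, and imaged. Counts analysed by ImageJ. At least three replicates.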

COc1ccc(/C=C(/C(=O)N2CCN(c3ccc(C)cc3)CC2)c2cc(OC)c(OC)c(OC)c2)cc1O
Activity (HCT-116 [1]): 5.43%
Activity (HCT-116 [2]): 44.67%
Activity (HCT-116 [3]): Dose-Dependent Effect
IC50 (SK-MES-1): 0.423 µM
Activity (HCT-116 [4]): Dose-Dependent Effect
Activity (A549 [5]): 8.87%
Activity (HCT-116 [6]): 31.95%
Activity (A549 [7]): 5.65%
Activity (A549 [8]): 1.25%
Activity (A549 [9]): 21.09%
Activity (HCT-116 [10]): 21.17%
inhibition in vivo at 20 mg/kg (HCT-116 [11]): 1.48%
Activity [12]: Non-Toxic
Activity (A549 [13]): 76.79%
Activity (HCT-116 [14]): Dose-Dependent Effect
Activity (Tubulin (Homo sapiens)): Active
Activity (HCT-116 [15]): 88.26%
Activity (A549 [16]): 68.79%
inhibition (HCT-116 [17]): Dose-Dependent Effect
